Measured values collected from several papers.
Matrix: plasma

Compound	species	route	dose	notes	endpoint	result
CC(C)c1nc(N(C)S(C)(=O)=O)nc(-c2ccc(F)cc2)c1/C=C/[C@@H](O)C[C@@H](O)CC(=O)O	human	oral	10 mg		Vd/F	8020 L
OC[C@H]1O[C@@H](c2cc(Cc3ccc(C4CC4)cc3)c(Cl)c3c2CCO3)[C@H](O)[C@@H](O)[C@@H]1O	human	oral	0.3 mg	single dose, fed	Vd/F	177 L
N#Cc1cccc(-c2ccc3ncc(-c4cc(F)cc(F)c4)c(N4CCC(N)CC4)c3c2)c1O	human	intravenous	50 µg		Vd	220 L
COc1ccc(F)cc1C(=O)NCc1ccc(-c2nn([C@@H](C)C(F)(F)F)c(N)c2C(N)=O)cc1	male human	intravenous	22 µg		Vd	0.54 L/kg
COc1ccc2c(c1)CN(C(=O)CCN1CCC(Cc3ccccc3)CC1)CC[S@@+]2[O-]	male human	intravenous	0.4 mg/kg	healthy volunteers	Vd	46.3 L
C=CC(=O)NC1CCN(c2ncc3ncnc(Nc4ccc(Oc5ccc6c(c5)ncn6C)c(C)c4)c3n2)CC1	male human	intravenous	100 µg	single dose, healthy volunteers	Vd	391 L
C=CC(=O)N1C[C@H](Nc2ncnc3[nH]ccc23)CC[C@@H]1C	human	oral	30 mg		Vd/F	183 L
C[C@@H](Oc1ccc(S(C)(=O)=O)cc1C(=O)N1C[C@@H]2C[C@]2(c2cc(C(F)(F)F)on2)C1)C(F)(F)F	human	oral	10 mg	single dose, fed	Vd/F	247 L
